Values joined by “and” are separate entries in the source; they are usually repeats but may differ in a detail not shown here. Identical values can stand only once.
Assays:
Escherichia coli [1] = assay: Inhibition of growth of methotrexate-sensitive (MB1417) strain of Escherichia coli cells.; type: functional
Summary of the method: (§1)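 E. coli cultures kept on nutrient agar slants. Inoculum from two serial 24 h, 37 °C transfers in glucose-salts medium with 0.6% vitamin-free acid-hydrolyzed casein, washed twice, then diluted to about 15 cells/mL. Each 10 mL tube held basal medium, 25% glucose solution (1 mL) and inhibitor dissolved in water or 0.04 M HCl, diluted in sterile water. C = molar concentration giving 50% culture inhibition.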

Escherichia coli [2] = assay: Inhibition of growth of methotrexate-resistant (MB1428) strain of Escherichia coli cells.; type: functional; summary of the method: as §1
Escherichia coli [3] = assay: Inhibition of growth of methotrexate resistant (MB1428) strain of Escherichia coli cells; type: functional; summary of the method: as §1
[4] = target: T1, Dihydrofolate reductase type 1 (Escherichia coli) (UniProt P00382)
T1 sequence (whole entry): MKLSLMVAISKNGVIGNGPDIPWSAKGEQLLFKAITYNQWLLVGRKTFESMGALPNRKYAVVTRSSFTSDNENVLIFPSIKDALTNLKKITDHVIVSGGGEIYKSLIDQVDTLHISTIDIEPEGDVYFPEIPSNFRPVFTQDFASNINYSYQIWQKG

Escherichia coli [5] = assay: Inhibition of growth of methotrexate sensitive (MB1417) strain of Escherichia coli cells; type: functional; summary of the method: as §1
Escherichia coli [6] = assay: Compound was evaluated for the inhibition of growth of methotrexate resistant (MB1428) strain of Escherichia coli cells; d=values could not be determined due to solubility problems encountered with these congener; type: functional, organism-based; summary of the method: as §1
Escherichia coli [7] = assay: The compound was evaluated for the inhibition of growth of methotrexate resistant (MB1428) strain of Escherichia coli cells; d=values could not be determined due to solubility problems encountered with these congener; type: functional, organism-based
Escherichia coli [8] = assay: Compound was evaluated for the inhibition of growth of methotrexate sensitive (MB1417) strain of Escherichia coli cells; d=values could not be determined due to solubility problems encountered with these congener; type: functional, organism-based; summary of the method: as §1

SMILES	Log 1/C (Escherichia coli [1])	Log 1/C (Escherichia coli [2])	other results
C=C(C)c1c(OC)cc(Cc2cnc(N)nc2N)cc1OC	6.63	5.66	–
CCCCCCCCCCCOc1cccc(N2C(N)=NC(N)=NC2(C)C)c1	–	–	Log 1/C (Escherichia coli [3]): 5.5; Log 1/Ki app [4]: 6.19; Log 1/C (Escherichia coli [5]): 5.5
CCCCOc1ccc(Cc2cnc(N)nc2N)cc1	4.76	4.01	–
Cc1nc(N)nc(N)c1-c1ccc(Cl)c(Cl)c1 [METOPRINE]	4.24	4.35	–
Nc1ncc(Cc2ccccc2)c(N)n1	4.28	2.92	–
CCCCCCCCCCCCOc1cccc(N2C(N)=NC(N)=NC2(C)C)c1	–	–	Log 1/Ki app [4]: 5.88
COc1cc(Cc2cnc(N)nc2N)cc(OC)c1SC [METIOPRIM]	6.97	5.66	–
CC1(C)N=C(N)N=C(N)N1c1cccc(OCc2ccc(Cl)c(Cl)c2)c1	–	–	Log 1/C (Escherichia coli [3]): 4.01; Log 1/Ki app [4]: 6.15; Log 1/C (Escherichia coli [5]): 4.13
Nc1ncc(Cc2cccc(O)c2)c(N)n1	4.35	2.94	–
COc1cc(Cc2cnc(N)nc2N)cc(OC)c1OC [TRIMETHOPRIM]	6.61	5.34	–
CN(Cc1cnc2nc(N)nc(N)c2n1)c1ccc(C(=O)N[C@@H](CCC(=O)O)C(=O)O)cc1 [METHOTREXATE]	3.76	2.7	–
CCCCCCCCOc1cc(Cc2cnc(N)nc2N)ccc1OC	4.91	–	Log 1/C (Escherichia coli [6]): Not detected
COCCOc1ccc(Cc2cnc(N)nc2N)cc1	4.61	3.11	–
COCc1cccc(Cc2cnc(N)nc2N)c1	4.68	2.98	–
CCOCc1cccc(N2C(N)=NC(N)=NC2(C)C)c1	–	–	Log 1/Ki app [4]: 5.92
CC1(C)N=C(N)N=C(N)N1c1cccc(S(=O)(=O)F)c1	2.5	2	–
CCOc1cc(Cc2cnc(N)nc2N)ccc1OCc1ccccc1	5.04	–	Log 1/C (Escherichia coli [7]): Not detected
CCc1cccc(OCc2cccc(N3C(N)=NC(N)=NC3(C)C)c2)c1	–	–	Log 1/C (Escherichia coli [3]): 3.98; Log 1/Ki app [4]: 5.95; Log 1/C (Escherichia coli [5]): 3.67
Nc1ncc(Cc2ccc(Br)cc2)c(N)n1	5.12	3.69	–
CC1(C)N=C(N)N=C(N)N1c1cccc(CSc2ccccc2)c1	–	–	Log 1/C (Escherichia coli [3]): 3.52; Log 1/C (Escherichia coli [5]): 3.39
CC1(C)N=C(N)N=C(N)N1c1cccc(OCC23CC4CC(CC(C4)C2)C3)c1	–	–	Log 1/C (Escherichia coli [3]): 4.63; Log 1/C (Escherichia coli [5]): 4.49
CC1(C)N=C(N)N=C(N)N1c1cccc(COc2cccc(NC(N)=O)c2)c1	–	–	Log 1/Ki app [4]: 5.91
CS(=O)(=O)Oc1cccc(Cc2cnc(N)nc2N)c1	4.59	3.35	–
CC1(C)N=C(N)N=C(N)N1c1cccc(COc2cccc(Cl)c2)c1	–	–	Log 1/Ki app [4]: 6.01
COCCOc1cccc(Cc2cnc(N)nc2N)c1	4.33	2.92	–
Cc1cccc(SCc2cccc(N3C(N)=NC(N)=NC3(C)C)c2)c1	–	–	Log 1/C (Escherichia coli [3]): 3.76; Log 1/Ki app [4]: 6.57; Log 1/C (Escherichia coli [5]): 3.87
COc1cccc(OCc2cccc(N3C(N)=NC(N)=NC3(C)C)c2)c1	–	–	Log 1/C (Escherichia coli [3]): 3.26; Log 1/Ki app [4]: 6.02; Log 1/C (Escherichia coli [5]): 3.21

SMILES	Log 1/C (Escherichia coli [1])	Log 1/C (Escherichia coli [2])	other results
CCCCCCOc1cccc(Cc2cnc(N)nc2N)c1	4.81	4.53	–
CC1(C)N=C(N)N=C(N)N1c1cccc(OCCOc2cccc(C(F)(F)F)c2)c1	4.01	4.14	–
CC1(C)N=C(N)N=C(N)N1c1cccc(COc2cccc(C#N)c2)c1	–	–	Log 1/C (Escherichia coli [3]): 3.02; Log 1/Ki app [4]: 6.05; Log 1/C (Escherichia coli [5]): 2.74
CCCCCCCCCCCCCCOc1cccc(N2C(N)=NC(N)=NC2(C)C)c1	–	–	Log 1/Ki app [4]: 5.85
CCCCCCCCOc1cccc(Cc2cnc(N)nc2N)c1	–	4.41	Log 1/C (Escherichia coli [8]): Not detected
COCCOc1c(OC)cc(Cc2cnc(N)nc2N)cc1OC [TETROXOPRIM]	5.83	4.72	–
COc1ccc(Cc2cnc(N)nc2N)cc1OC [DIAVERIDINE]	6.08	4.46	–
COc1cc(Cc2cnc(N)nc2N)cc(OC)c1Br [BRODIMOPRIM]	6.67	5.69	–
COc1cc(Cc2cnc(N)nc2N)cc(OC)c1	6.08	4.55	–
COc1ccc(OC)c(Cc2cnc3nc(N)nc(N)c3c2C)c1 [PIRITREXIM]	5.95	4.56	–
CC1(C)N=C(N)N=C(N)N1c1ccc(Cl)cc1 [CYCLOGUANIL]	2.47	2.5	–
CCCCCCCCOc1c(OC)cc(Cc2cnc(N)nc2N)cc1OC	5.18	–	Log 1/C (Escherichia coli [6]): Not detected
CCCCOc1cccc(N2C(N)=NC(N)=NC2(C)C)c1	–	–	Log 1/C (Escherichia coli [3]): 3.49; Log 1/C (Escherichia coli [5]): 3.29
CN(C)c1ccc(Cc2cnc(N)nc2N)cc1	4.94	3.46	–
CCCCCCCOc1cccc(Cc2cnc(N)nc2N)c1	4.88	4.84	–
Cc1cccc(Cc2cnc(N)nc2N)c1	4.91	3.29	–
Cc1cccc(OCc2cccc(N3C(N)=NC(N)=NC3(C)C)c2)c1	–	–	Log 1/C (Escherichia coli [3]): 3.41; Log 1/Ki app [4]: 6.27; Log 1/C (Escherichia coli [5]): 3.27
Nc1ncc(Cc2ccc([N+](=O)[O-])cc2)c(N)n1	4.53	3.43	–
CC1(C)N=C(N)N=C(N)N1c1cccc(COc2cccc(CO)c2)c1	–	–	Log 1/C (Escherichia coli [3]): 2.51; Log 1/Ki app [4]: 6.19; Log 1/C (Escherichia coli [5]): 2.38
CC1(C)N=C(N)N=C(N)N1c1cccc(COc2cccc(NC(=N)S)c2)c1	–	–	Log 1/Ki app [4]: 6.17
CCc1nc(N)nc(N)c1-c1ccc(Cl)cc1 [PYRIMETHAMINE]	4.21	3.56	–
COc1ccc(Cc2cnc(N)nc2N)cc1	5.24 and 4.77	3.46 and 3.7	–
CCCCCCOc1ccc(Cc2cnc(N)nc2N)cc1	4.79	4.55	–
CC(=O)Nc1ccc(Cc2cnc(N)nc2N)cc1	4.08	3.03	–
CC(C)(C)c1cccc(OCc2cccc(N3C(N)=NC(N)=NC3(C)C)c2)c1	–	–	Log 1/C (Escherichia coli [3]): 4.19; Log 1/Ki app [4]: 6.06; Log 1/C (Escherichia coli [5]): 4.1
Nc1ncc(Cc2cccc(Cl)c2)c(N)n1	4.92	3.46	–

— ChEMBL document CHEMBL1122876, “Quantitative structure-activity relationship of antifolate inhibition of bacteria cell cultures resistant and sensitive to methotrexate” (1985)
